Substrate in series [1]: Nc1ncnc2c1ncn2C1OC(CO)C=C1O
As to the kind of experiment: (§1) Michaelis constant was determined against mammalian Adenosine deaminase. A digest of the protocol: (§2)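 Calf intestinal mucosa adenosine deaminase (EC 3.5.4.4), 0.15–0.24 unit depending on substrate. Substrate 15–200 μM in phosphate buffer pH 7.4 at 25 °C. Deamination followed by UV absorbance at 265 nm. Each reaction medium was checked by TLC or UV to confirm the deaminated substrate was the sole product.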

Substrate in series [2]: Nc1ncnc2c1ncn2[C@@H]1O[C@H](CO)C=C1F
The description is as §1. A digest of the protocol: as §2

Substrate in series [3]: Nc1ncnc2c1ncn2[C@@H]1O[C@H](CO)[C@@H](O)[C@H]1O
The series is described as §1. A digest of the protocol:
as §2

B1: Adenosine deaminase (Homo sapiens), P00813 (protein)
chain: MAQTPAFDKPKVELHVHLDGSIKPETILYYGRRRGIALPANTAEGLLNVIGMDKPLTLPDFLAKFDYYMPAIAGCREAIKRIAYEFVEMKAKEGVVYVEVRYSPHLLANSKVEPIPWNQAEGDLTPDEVVALVGQGLQEGERDFGVKARSILCCMRHQPNWSPKVVELCKKYQQQTVVAIDLAGDETIPGSSLLPGHVQAYQEAVKSGIHRTVHAGEVGSAEVVKEAVDILKTERLGHGYHTLEDQALYNRLRQENMHFEICPWSSYLTGAWKPDTEHAVIRLKNDQANYSLNTDDPLIFKSTLDTDYQMTKRDMGFTEEEFKRLNINAAKSSFLPEDEKRELLDLLYKAYGMPPSASAGQNL
As a reminder, the Km is the concentration of substrate that gives half-maximal velocity. In the case of B1, the Km in series [1] amounted to 30 µM; in series [2], 23 µM; in series [3], 5 µM.

For the origin of these results see ChEMBL document CHEMBL1135890, “Structure-activity relationships of 2'-fluoro-2',3'-unsaturated D-nucleosides as anti-HIV-1 agents” (J Med Chem, 2002).
